Test results reported in ChEMBL document CHEMBL1128287, “Ketanserin analogues: the effect of structural modification on 5-HT2 serotonin receptor binding” (J Med Chem, 1995).

Legend:
[1] = biological target: T1, 5-hydroxytryptamine receptor 2C (Rattus norvegicus, UniProt P08909); test: Binding affinity against 5-hydroxytryptamine 2C receptor
T1 sequence (P08909 whole entry): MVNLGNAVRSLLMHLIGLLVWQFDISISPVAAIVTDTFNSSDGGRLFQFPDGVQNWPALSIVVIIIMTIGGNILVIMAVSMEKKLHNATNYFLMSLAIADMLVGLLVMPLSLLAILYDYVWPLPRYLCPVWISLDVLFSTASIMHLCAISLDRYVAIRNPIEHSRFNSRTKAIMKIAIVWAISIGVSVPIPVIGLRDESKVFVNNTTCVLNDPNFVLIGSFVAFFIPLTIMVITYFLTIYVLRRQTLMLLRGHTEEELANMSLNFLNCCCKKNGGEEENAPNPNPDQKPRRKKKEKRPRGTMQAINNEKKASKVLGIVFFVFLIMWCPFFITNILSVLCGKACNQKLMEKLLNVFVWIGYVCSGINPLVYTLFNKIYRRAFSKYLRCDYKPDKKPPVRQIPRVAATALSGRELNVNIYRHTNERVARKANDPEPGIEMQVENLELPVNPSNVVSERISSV
Outline: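 Washed brain membranes in Tris-HCl/MgCl2 pH 7.4 with ascorbate and pargyline. Triplicate tubes held 10 mg wet tissue, 1 nM [³H]-mesulergine, and 100 nM spiperone in every tube to block 5-HT2A sites. Nonspecific binding was defined with 1.0 μM mianserin. Incubated 15 min at 37 °C, then filtered and counted. Ki came from IC50 corrected for radioligand concentration and KD.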

[2] = biological target: Serotonin receptor 2a and 2c (5HT2A and 5HT2C) (Rattus norvegicus) (UniProt P08909+P14842); test: Selectivity as the ratio of Ki value towards 5-hydroxytryptamine 2C receptor to that of 5-hydroxytryptamine 2A receptor; type: protein assay
[3] = biological target: 5-hydroxytryptamine receptor 2A (Rattus norvegicus, UniProt P14842); test: Binding affinity against 5-hydroxytryptamine 2A receptor
Outline: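 Brain tissue homogenized in Tris-HCl 50 mM, MgCl2 10 mM, pH 7.4, then washed, incubated 15 min at 37 °C, and resuspended with 0.1% ascorbate and 10⁻⁵ M pargyline. Triplicate tubes held 5 mg wet tissue and 0.4 nM [³H]-ketanserin, with 1.0 μM cinanserin defining nonspecific binding. Incubated 15 min at 37 °C, then filtered. Ki = IC50/(1 + D*/KD*).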

5-hydroxytryptamine receptor 2A, sequence (P14842 whole entry): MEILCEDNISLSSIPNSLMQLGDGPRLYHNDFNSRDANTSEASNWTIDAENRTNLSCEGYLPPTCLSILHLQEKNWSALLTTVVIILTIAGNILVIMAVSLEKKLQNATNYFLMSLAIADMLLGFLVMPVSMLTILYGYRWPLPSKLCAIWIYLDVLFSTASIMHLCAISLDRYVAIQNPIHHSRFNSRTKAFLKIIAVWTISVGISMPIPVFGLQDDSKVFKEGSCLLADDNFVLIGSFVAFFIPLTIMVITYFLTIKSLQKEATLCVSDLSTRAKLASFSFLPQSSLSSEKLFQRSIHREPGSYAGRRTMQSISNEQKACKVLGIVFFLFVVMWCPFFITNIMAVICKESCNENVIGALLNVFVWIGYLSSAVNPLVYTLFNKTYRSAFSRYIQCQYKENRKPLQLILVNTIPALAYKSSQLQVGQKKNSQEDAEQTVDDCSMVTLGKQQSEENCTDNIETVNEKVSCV
Serotonin receptor 2a and 2c (5HT2A and 5HT2C) (Rattus norvegicus), sequence (P14842 whole entry, looked up, one chain of several): as the sequence (P14842 whole entry) above

Row | SMILES | Ki [1] [µM] | Selectivity [2] | Ki [3] [µM]
1 | Fc1ccc(CC2CCN(CCCCc3ccccc3)CC2)cc1 | 2.74 | 70 | 0.04
2 | O=C(c1ccccc1)N1CCN(CCCCc2ccccc2)CC1 | 8.52 | 47 | 0.18
3 | O=C(c1ccc(F)cc1)C1CCN(CCc2ccccc2)CC1 |  | 17 | 0.0085
4 | c1ccc(CCCCN2CCN(Cc3ccccc3)CC2)cc1 | > 10 | > 40 | 0.24
5 | O=C(c1ccccc1)C1CCN(CCc2ccccc2)CC1 | 0.8 | 83 | 0.0096
6 | O=c1[nH]c2ccccc2c(=O)n1CCN1CCN(C(c2ccccc2)c2ccccc2)CC1 | 0.635 | 10 | 0.065
7 | O=C(c1ccc(F)cc1)C1CCN(CCCCc2ccccc2)CC1 |  | 120 | 0.0053
8 | Fc1ccc(CC2CCN(CCc3ccccc3)CC2)cc1 | 2 | 110 | 0.018
9 | OC(c1ccccc1)C1CCN(CCCCc2ccccc2)CC1 (stereo unspecified) | > 10 | > 35 | 0.265
10 | CN1CCC(C(=O)c2ccccc2)CC1 | > 10 | > 16 | 0.6
11 | O=C(c1ccccc1)C1CCN(CCCCc2ccccc2)CC1 | 2.4 | 240 | 0.01
12 | C(/Cc1ccccc1)=C(\c1ccccc1)C1CCN(CCCCc2ccccc2)CC1 | 1.39 | 14 | 0.1
13 | OC(c1ccc(F)cc1)C1CCN(CCc2ccccc2)CC1 (stereo unspecified) | 1.52 | 460 | 0.003
14 | c1ccc(CCCCN2CCC(Cc3ccccc3)CC2)cc1 | 4.12 | 34 | 0.12
15 | OC(c1ccc(F)cc1)C1CCN(CCCCc2ccccc2)CC1 (stereo unspecified) | 6.6 | 52 | 0.126
16 | C(=C(\c1ccccc1)C1CCN(CCc2ccccc2)CC1)/c1ccccc1 |  |  | 0.019
17 | O=c1[nH]c2ccccc2c(=O)n1CCN1CCC(C(c2ccccc2)c2ccccc2)CC1 | 0.052 | 3 | 0.018
18 | c1ccc(CCN2CCC(Cc3ccccc3)CC2)cc1 | 1.76 | 80 | 0.022
19 | c1ccc(CCN2CCC(=C(c3ccccc3)c3ccccc3)CC2)cc1 | 0.029 | 4 | 0.0069
20 | CN1CCN(C(=O)c2ccccc2)CC1 | > 10 |  | > 10
21 | c1ccc(CCCCN2CCC(=C(c3ccccc3)c3ccccc3)CC2)cc1 | 0.22 | 11 | 0.02
22 | OC(c1ccccc1)C1CCN(CCc2ccccc2)CC1 (stereo unspecified) [GLEMANSERIN] | 0.83 | 330 | 0.0025
